# CSN deneddyl inh = blocks human CSN-mediated cullin deneddylation; inhibition, % at 12.5 µM; Q92905; hit rate 0.38% among 360,000; Purified CSN, SCF-Nedd8-OG deneddylation, fluorescence polarization;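 active means pattern-corrected inhibition above about 35%, with an unprinted fluorescence ratio check between 0.5 and 1.5, limit read from the data, passing the limit was not always enough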;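 further: 0% = enzyme with substrate and 100% = substrate without enzyme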
# Target sequence (Q92905 whole entry, looked up, one chain of several): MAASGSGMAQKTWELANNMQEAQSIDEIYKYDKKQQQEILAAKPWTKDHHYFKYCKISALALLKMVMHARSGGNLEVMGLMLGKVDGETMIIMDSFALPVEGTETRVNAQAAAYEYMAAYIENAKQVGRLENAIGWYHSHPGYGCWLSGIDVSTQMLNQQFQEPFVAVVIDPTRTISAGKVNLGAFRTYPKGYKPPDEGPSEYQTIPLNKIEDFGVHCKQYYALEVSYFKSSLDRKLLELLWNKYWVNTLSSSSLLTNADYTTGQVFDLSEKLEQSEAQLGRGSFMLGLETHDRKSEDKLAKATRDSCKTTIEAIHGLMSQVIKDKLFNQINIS
#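 test system = HEK293T-derived human Csn5 enzyme | amount = 0.24 nM Csn5 enzyme, final concentration | medium = Tris/NaCl/DTT buffer, pH 7.5 | schedule = 90 min reaction at room temperature | signal = FP | evaluation = inhibition of Csn5 cleavage, % | compound dosing = single dose of 12.5 µM compound with 0.25% DMSO | probe or stimulus = 10 nM SCFSkp2-Nedd8OG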
# LMPTP inh = LMPTP (human) inhibition; P24666; recombinant LMPTP-A, OMFP fluorogenic substrate, fluorescence intensity; inhibition, % at 20 µM; hit rate 0.22% among 360,000; AID 651560;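 active means compounds that cut the enzyme signal by at least half of the control window in the single-dose screen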;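 further: plate controls were DMSO wells with enzyme plus substrate for no effect and substrate without enzyme for full effect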
#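 test system = LMPTP-A | amount = 0.625 nM LMPTP-A final | reagent = fluorogenic phosphatase substrate OMFP at 400 µM final | incubation = 50 min at room temperature | benchmarks = no-enzyme low control, uninhibited high control | medium = Bis-Tris pH 6.0, DTT, detergent | signal = fluorescence intensity of OMFP turnover product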
# SUMO1 PPI mod = SUMO1-SIM interaction modulation | P63165 | SUMO1 binding to a labelled peptide, TR-FRET, 1 h | inhibition, % at 20 µM | hit rate 0.33% among 360,000 | AID 602429; in the data active means inhibition above about 37%
# Target sequence (P63165 whole entry, looked up): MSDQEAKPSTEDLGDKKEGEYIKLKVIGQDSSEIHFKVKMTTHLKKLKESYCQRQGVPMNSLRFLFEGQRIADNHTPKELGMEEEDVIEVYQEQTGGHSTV
# DNMT1 block = blocks human DNA methyltransferase DNMT1; P26358; DNMT1 molecular beacon, Hinp1I cleavage, fluorescence; inhibition (reported as % activation of signal), % at 10 µM; hit rate 0.83% among 360,000; in the data active means inhibition above about 50%
# STEP block = STEP (human) phosphatase inhibition; P54829; recombinant STEP, OMFP fluorogenic substrate, fluorescence; inhibition, % at 20 µM; hit rate 0.25% among 360,000;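 active means inhibition at 20 µM, scaled per plate between control wells, above about 37%, limit read from the data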;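 further: 0% = DMSO with enzyme and substrate and 100% = substrate only without enzyme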
#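 material = STEP tyrosine phosphatase | reagent = fluorogenic phosphatase substrate OMFP at 25 µM final | doses = single compound dose of 20 µM, 1% DMSO final | schedule = 20 min reaction, room temperature, in the dark | measured by = fluorescence, 480/540 nm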
# Scp1 inh = Scp-1 (human) phosphatase inhibition; Recombinant Scp1, phosphopeptide, malachite green phosphate absorbance; inhibition, % at 20 µM; hit rate 0.88% among 340,000; AID 493091;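 active means inhibition above about 50% at 20 µM, limit read from the data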;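 further: plate controls were DMSO wells with enzyme for no effect and wells lacking enzyme for full effect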
# Target sequence (Q9GZU7 76-261 limits assumed): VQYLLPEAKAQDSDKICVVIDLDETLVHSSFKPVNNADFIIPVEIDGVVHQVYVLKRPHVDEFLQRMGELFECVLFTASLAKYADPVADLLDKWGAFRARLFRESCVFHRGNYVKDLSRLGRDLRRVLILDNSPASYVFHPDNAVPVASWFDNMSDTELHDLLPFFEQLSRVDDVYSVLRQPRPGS
#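 Test system: SCP-1 phosphatase catalytic domain, residues 76-261 | Compound dosing: One concentration, 20 µM, with 1.0% DMSO | Schedule: 45 min room-temperature reaction, 5 min colour, 30 min stabiliser | Detection: Absorbance at 630 nm | Read-out basis: % inhibition of SCP-1 phosphate liberation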
# Scp-1 conf = Scp-1 (human) inhibition, single-dose confirmed; hit rate 61% among 2,500; inhibition, % at 20 µM; AID 540281; recombinant SCP-1 catalytic domain, phosphate release, malachite green absorbance; shares compounds with Scp1 inh;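 further: plate controls were DMSO with enzyme for no effect and buffer wells lacking enzyme for full effect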
# Scp-1 MG ctr = colorimetric interference in Scp-1 counter-screen. shares compounds with Scp1 inh. Colorimetric interference counterscreen, malachite green absorbance 630 nm. apparent inhibition (interference), % at 20 µM. 2,500 tested, under 10 active. AID 540313;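 further: compounds added after enzyme reaction finished so only phosphate colour detection is probed; plate controls were DMSO wells with completed Scp-1 reaction for no effect and substrate wells lacking enzyme for full effect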
# Scp-1 Tm shift = Scp-1 (human) binding by thermal shift. shares compounds with Scp1 inh. AID 540329. Recombinant SCP1, Sypro Orange thermal shift Tm. thermal shift relative to vanadate control, % at 40 µM. hit rate 25% among 1,500;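 active means substances whose mean melting-temperature shift, as a percentage of the reference inhibitor's shift, reaches about 5.3%, limit read from the data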;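 further: 0% = Tm of DMSO wells and 100% = Tm with sodium orthovanadate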
# * = called active by the depositor; / = no result shown. Shown are actives, neighbours in structure and some others; about 1.9% of the full set was active somewhere.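 How the source made its calls, unless noted: active means inhibition of at least 30% at 20 µM; inactive means the rest.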
SMILES,CSN deneddyl inh,LMPTP inh,SUMO1 PPI mod,DNMT1 block,STEP block,Scp1 inh,Scp-1 conf,Scp-1 MG ctr,others
c1ccc(CCn2nnnc2C(c2cccs2)N2CCN(Cc3ccc4c(c3)OCO4)CC2)cc1 (stereo not drawn),0,1,-5,-4,-1,67*,23,6,
CCCc1cc(=O)n(-c2nc3ccccc3s2)[nH]1,6,0,-2,-2,-4,-2,/,/,
COc1ccc(Cl)cc1NC(=O)C1CCCN(c2ncnc3c2nc2n3CCCCC2)C1 (stereo not drawn),1,1,5,-3,0,3,/,/,
CN1CC2([N+](=O)[O-])CC=C(Oc3ccccc3)C([N+](=O)[O-])(C1)C2 (stereo not drawn),3,-1,2,10,2,-2,/,/,
CCn1nc(C)cc1C(=O)Sc1ccc(C)cc1,4,-1,2,-2,3,-10,/,/,
N#Cc1c(SCC(=O)Nc2cccc(F)c2)sc2c(O)cc(=O)[nH]c12,9,26,7,29,12,58*,60*,-10,Scp-1 Tm shift=7.7*
C=CCn1c(SCc2nc3sc(C(=O)O)c(C)c3c(=O)[nH]2)nnc1-c1ccccc1,-2,0,6,7,-1,26,/,/,
O=c1c(O[C@@H]2O[C@H](CO)C(O)C2O)c(-c2ccc(O)c(O)c2)oc2cc(O)cc(O)c12 (stereo partly drawn),4,-1,-5,14,0,-15,/,/,
COc1ccc(CNC(=O)CN(C(=O)c2csnn2)c2cccc3ccccc23)cc1,2,-1,-5,-6,4,-1,/,/,
CC(=O)c1ccc(OCCCC(=O)NC(C)c2ccc(S(N)(=O)=O)cc2)cc1 (stereo not drawn),4,-1,1,4,-2,1,/,/,
O=C(CCC(=O)N1CCOCC1)NCCc1ccccc1,-1,-1,2,3,-1,-7,/,/,
CC1CC(CC(=O)Nc2nc(-c3ccccc3)cs2)C(=O)O1 (stereo not drawn),1,-2,2,8,3,-4,-10,-5,
Cc1noc(C)c1NC(=O)N(C)C[C@@H]1Oc2c(NC(=O)c3ccncc3)cccc2C(=O)N([C@H](C)CO)C[C@@H]1C,2,-2,3,3,-3,94*,66*,-13,Scp-1 Tm shift=-27
CCOCCCN1CC(C(=O)NCCc2ccccc2)CC1=O (stereo not drawn),0,0,0,2,0,-3,-14,-16,
Oc1ccc(NCc2ccc(OCc3ccccc3)cc2)cc1,23,13,9,-6,4,-10,/,/,
CN1CCC(N(C)C(=O)COc2ccccc2Cl)CC1,-5,-6,-1,5,0,-6,/,/,
CCOC(=O)C1CCCN(C(=O)c2ccc(CS(=O)(=O)c3ccc(C)cc3)o2)C1 (stereo not drawn),6,0,5,46,1,57*,55*,-11,Scp-1 Tm shift=5
CCNc1nc(NCC)n2c(SCC(=O)Nc3ccc(F)cc3)nnc2n1,4,0,11,55*,7,54*,55*,-7,Scp-1 Tm shift=-20
COc1ccc([N+](=O)[O-])cc1CSc1ccccn1,-1,-1,-11,-2,-1,61*,-2,-9,
COc1ccc(/C=N/NC(=O)CCn2c3ccccc3c3ccccc32)cc1O,0,3,-6,-6,-3,56*,-19,-14,
CC(C)(C)c1cc(CCC(=O)NCC2CCCO2)cc(C(C)(C)C)c1O (stereo not drawn),-1,9,16,2,2,-8,/,/,
Cc1ccc(-c2c(C#N)c(N)n3c(nc4ccccc43)c2C#N)cc1,16,19,-9,-12,12,57*,14,-19,
O=C(NNC(=O)c1ccc(-c2ccccc2)cc1)c1ccccc1,7,31,2,49,24,74*,54*,-19,Scp-1 Tm shift=5.7*
COc1cc(/C=N/NC(=O)Cc2nnc(N)s2)cc(OC)c1OC,0,-1,-10,2,1,-11,/,/,
NNC(=O)Cn1c(-c2ccccc2)cc(=O)n2ncnc12,1,-2,2,2,-1,69*,-6,-5,
SMILES,CSN deneddyl inh,LMPTP inh,SUMO1 PPI mod,DNMT1 block,STEP block,Scp1 inh,Scp-1 conf,Scp-1 MG ctr,others
Brc1ccc2ncc3ccccc3c2c1,1,0,-3,3,2,-2,/,/,
Cc1cccc(NC(=O)COc2ccc(/C=C\c3[nH]c(=O)[nH]c(=O)c3[N+](=O)[O-])cc2)c1,15,55*,20,13,21,79*,74*,-14,Scp-1 Tm shift=5.5*
CC(C)CN(Cc1cc(=O)oc2cc(-c3ccccc3)c(O)cc12)CC(C)C,-2,1,-2,-9,0,-11,/,/,
CN(C)c1nc2c(c(=O)[nH]c(=O)n2C)n1CCCc1ccccc1,-1,-1,2,0,-1,-5,/,/,
O=C(COC(=O)c1cncc(Br)c1)Nc1nnc(-c2ccccc2)o1,1,7,14,27,2,60*,71*,-12,Scp-1 Tm shift=6.1*
CC(=O)Nc1ccccc1OCC(O)CS(=O)(=O)c1ccc(C(F)(F)F)cn1 (stereo not drawn),1,-2,4,-1,0,8,/,/,
CCCc1ccc2oc(C(=O)N3CCC(COC)C3)c(C)c2c1 (stereo not drawn),-2,1,-2,-2,2,69*,3,-3,
CC1(C)CC[C@]2(C(=O)O)CC[C@]3(C)C(=CCC4[C@@]5(C)CC[C@H](O)C(C)(C)C5CC[C@]43C)C2C1 (stereo partly drawn),1,25,5,78*,/,56*,17,4,
CC(=O)c1cccc(NC(=O)COc2cc3oc(=O)c(CC(C)O)c(C)c3cc2Cl)c1 (stereo not drawn),-2,3,-6,9,-1,51*,46*,-13,Scp-1 Tm shift=-20
COc1ccc(N2CCN(C(=O)Cc3ccc(S(=O)(=O)N4CCOCC4)s3)CC2)cc1,6,10,-1,28,0,81*,69*,-12,Scp-1 Tm shift=4
COc1ccc(OC)c(-c2nc3ccccc3nc2-c2ccccc2)c1,2,2,-11,-2,-1,58*,-27,-22,

# Screening data deposited in PubChem BioAssay by Sanford-Burnham Center for Chemical Genomics.
